The test system of series [1] is Cryptococcus neoformans. In words: Fungicidal activity against Cryptococcus neoformans H99 measured up to 96 hrs by time-kill assay. The format is functional, organism-based. Conditions: var grubii H99. A digest of the protocol:
(§1)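 Overnight C. neoformans washed in PBS and resuspended in HEPES-buffered YNB, pH 7.4. 2 × 10⁴ cells exposed to a range of drug concentrations in 10 mL with 0.5% DMSO final, at 37°C, 5% CO₂, shaking at 200 rpm. Aliquots sampled over 96 h, diluted and plated on YPD; CFU counted after 48 h at 30°C.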

The subject of series [2] is Candida parapsilosis. In words: Antifungal activity against Candida parapsilosis assessed as FICI in presence of voriconazole. The format is functional. A digest of the protocol:
(§2)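 Checkerboard combination scored by fractional inhibitory concentration index. Acylhydrazone serially diluted 16 to 0.015 μg/mL (11 dilutions). Partner drug in seven dilutions: fluconazole 12 to 0.19 μg/mL, amphotericin B 5 to 0.078 μg/mL, caspofungin, itraconazole or voriconazole 8 to 0.007 μg/mL.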

Series [3] relates to [Candida] auris. The series can be described thus: Antifungal activity against Candida auris assessed as FICI in presence of itraconazole. It counts as functional, Candidozyma auris. A digest of the protocol: as §2
Series [4] concerns [Candida] auris. In words: Antifungal activity against Candida auris assessed as FICI in presence of caspofungin. The format is functional, Candidozyma auris. Summed up: as §2
The test system of series [5] is A549. In words: Cytotoxicity against human A549 cells after 24 to 48 hrs by MTT assay. Conditions: read-out: LD50 (the source's name). The format is functional. Summed up:
(§3)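 A549 and HepG2 kept in DMEM with 10% FBS and 1% pen-strep. At passage 7, seeded at 10⁵ cells/well and allowed to adhere 14 h. Compound added at 0.03–128 μg/mL, untreated wells as controls. Incubation 37°C, 5% CO₂ for 24 or 48 h. MTT (5 mg/mL in PBS) added for 4 h, formazan dissolved in DMSO, OD570.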
For orientation: Tetrazolium assays rely on reduction of a dye to a coloured formazan, in cell work by metabolically active cells.

The subject of series [6] is Candida albicans. The series can be described thus: Antifungal activity against Candida albicans assessed as FICI in presence of caspofungin. The format is functional. Summed up:
as §2

Series [7] has as its system Candida albicans. In words: Antifungal activity against Candida albicans measured after 24 to 72 hrs. The format is functional. A digest of the protocol:
(§4)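 Modified CLSI broth microdilution with inoculum per M27A3. Compounds were serially diluted 32 to 0.03 μg/mL. Media: C. neoformans in HEPES-buffered YNB without amino acids (pH 7.0, 2% glucose); Candida strains in YNB without ammonium sulfate or amino acids plus 1% asparagine (pH 7.0, 2% glucose); A. fumigatus in RPMI (pH 7.0, 2% glucose).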

The test system of series [8] is Candida albicans. In words: Antifungal activity against Candida albicans assessed as FICI in presence of fluconazole. The format is functional. Summed up:
as §2

For series [9], the system named is Pichia kudriavzevii. The series can be described thus: Antifungal activity against Candida krusei 6258 assessed as FICI in presence of itraconazole. The format is functional. A digest of the protocol: as §2
Series [10] relates to Aspergillus fumigatus. In words: Antifungal activity against Aspergillus fumigatus assessed as FICI in presence of fluconazole. It counts as functional. Summed up:
as §2

In series [11] the test system is Cryptococcus neoformans. In words: Antifungal activity against Cryptococcus neoformans H99 assessed as FICI in presence of fluconazole. The format is functional, var grubii H99. Summed up:
as §2

For series [12], the system named is Cryptococcus neoformans. In words: Fungicidal activity against Cryptococcus neoformans H99 measured after 6 hrs by time-kill assay. The format is functional, var grubii H99. A digest of the protocol:
as §1

The subject of series [13] is Candida parapsilosis. In words: Antifungal activity against Candida parapsilosis measured after 24 to 72 hrs. Conditions: Lodderomyces parapsilosis. It counts as functional. A digest of the protocol:
as §4

Series [14] concerns Pichia kudriavzevii. In words: Antifungal activity against fluconazole-resistant Candida krusei assessed as FICI in presence of itraconazole. The format is functional. A digest of the protocol:
(§5)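 Checkerboard in 96-well plate. Test compound diluted 16 to 0.015 μg/mL (11 dilutions) against the partner drug in seven dilutions: fluconazole 12 to 0.19 μg/mL, caspofungin, itraconazole or voriconazole 8 to 0.007 μg/mL. Fractional inhibitory concentration index (FICI) calculated from the combinations.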

A short description of series [15]: Selectivity index, ratio of LD50 for human HepG2 cells to MIC80 for Cryptococcus neoformans H99. It counts as toxicity. Conditions: read-out: Selectivity Index. A digest of the protocol: (§6)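 SI = LD₅₀/MIC₈₀. Cytotoxicity: A549 or HepG2 cells (DMEM, 10% FBS, passage 7, 10⁵ cells/well) adhered 14 h, then exposed to 0.03–128 μg/mL for 24 or 48 h at 37°C, 5% CO₂; MTT 4 h, formazan dissolved in DMSO, read at 570 nm. MIC₈₀ against C. neoformans from broth microdilution in HEPES-buffered YNB, pH 7.0.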

Series [16] deals with Pichia kudriavzevii. In words: Antifungal activity against Candida krusei 6258 assessed as FICI in presence of fluconazole. The format is functional. Summed up: as §2
The subject of series [17] is [Candida] auris. The series can be described thus: Antifungal activity against Candida auris assessed as FICI in presence of fluconazole. The format is functional, Candidozyma auris. Summed up:
as §2

In series [18] the test system is Pichia kudriavzevii. In words: Antifungal activity against fluconazole-resistant Candida krusei assessed as FICI in presence of caspofungin. It counts as functional. Summed up:
as §5

Series [19] can be described thus: Selectivity index, ratio of LD50 for human A549 cells to MIC80 for Cryptococcus neoformans H99. The format is toxicity. Conditions: read-out: Selectivity Index. A digest of the protocol: as §6
Series [20] concerns Candida albicans. The series can be described thus: Antifungal activity against Candida albicans assessed as FICI in presence of itraconazole. The format is functional. Summed up:
as §2

Series [21] deals with [Candida] auris. In words: Antifungal activity against Candida auris assessed as FICI in presence of voriconazole. The format is functional, Candidozyma auris. A digest of the protocol: as §2
In series [22] the test system is Cryptococcus neoformans. The series can be described thus: Antifungal activity against Cryptococcus neoformans H99 assessed as FICI in presence of voriconazole. It counts as functional, var grubii H99. A digest of the protocol: as §2
In series [23] the test system is Aspergillus fumigatus. In words: Antifungal activity against Aspergillus fumigatus assessed as FICI in presence of voriconazole. The format is functional. Summed up: as §2
In series [24] the test system is Candida parapsilosis. In words: Antifungal activity against Candida parapsilosis assessed as FICI in presence of caspofungin. The format is functional. A digest of the protocol:
as §2

Series [25] deals with HepG2. The series can be described thus: Cytotoxicity against human HepG2 cells after 24 to 48 hrs by MTT assay. It counts as functional. Conditions: read-out: LD50 (the source's name). A digest of the protocol:
as §3

Series [26] concerns Cryptococcus neoformans. In words: Antifungal activity against Cryptococcus neoformans H99 assessed as FICI in presence of amphotericin B. It counts as functional, var grubii H99. A digest of the protocol: as §2
The test system of series [27] is Candida albicans. In words: Antifungal activity against Candida albicans assessed as FICI in presence of voriconazole. The format is functional. Summed up:
as §2

In series [28] the test system is Pichia kudriavzevii. The series can be described thus: Antifungal activity against multi-drug resistant Candida krusei measured after 24 to 72 hrs. It counts as functional. A digest of the protocol: (§7)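 MIC by modified CLSI broth microdilution. Candida strains grown in YNB without ammonium sulfate or amino acids with 1% asparagine, pH 7.0, 2% glucose. Inoculum per CLSI M27A3. Compound serially diluted 32 to 0.03 μg/mL. Incubation 37°C, 5% CO₂, 24–72 h, then OD450. MIC80 taken as the lowest concentration giving 80% growth inhibition versus untreated control.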

Series [29] deals with Cryptococcus neoformans. The series can be described thus: Antifungal activity against Cryptococcus neoformans H99 measured after 24 to 72 hrs. The format is functional. Conditions: var grubii H99. A digest of the protocol: as §4
Series [30] relates to Candida parapsilosis. In words: Antifungal activity against Candida parapsilosis assessed as FICI in presence of fluconazole. It counts as functional. A digest of the protocol:
as §2

The test system of series [31] is Pichia kudriavzevii. The series can be described thus: Antifungal activity against Candida krusei measured after 24 to 72 hrs. The format is functional. Summed up:
as §7

For series [32], the system named is Cryptococcus neoformans. The series can be described thus: Antifungal activity against Cryptococcus neoformans H99 assessed as FICI in presence of itraconazole. It counts as functional, var grubii H99. A digest of the protocol:
as §2

In series [33] the test system is Pichia kudriavzevii. In words: Antifungal activity against Candida krusei 6258 assessed as FICI in presence of voriconazole. The format is functional. A digest of the protocol: as §2
Series [34] concerns Pichia kudriavzevii. The series can be described thus: Antifungal activity against fluconazole-resistant Candida krusei assessed as FICI in presence of voriconazole. It counts as functional. A digest of the protocol:
as §5

Series [35] deals with Candida parapsilosis. The series can be described thus: Antifungal activity against Candida parapsilosis assessed as FICI in presence of itraconazole. It counts as functional. Summed up:
as §2

In series [36] the test system is Pichia kudriavzevii. The series can be described thus: Antifungal activity against Candida krusei 6258 assessed as FICI in presence of caspofungin. The format is functional. A digest of the protocol: as §2
In series [37] the test system is Aspergillus fumigatus. In words: Antifungal activity against Aspergillus fumigatus assessed as FICI in presence of itraconazole. The format is functional. A digest of the protocol:
as §2

The subject of series [38] is Aspergillus fumigatus. In words: Antifungal activity against Aspergillus fumigatus measured after 24 to 72 hrs. The format is functional. Summed up: as §4
The test system of series [39] is [Candida] auris. In words: Antifungal activity against Candida auris measured after 24 to 72 hrs. It counts as functional. Conditions: Candidozyma auris. Summed up: as §4
For series [40], the system named is Cryptococcus neoformans. The series can be described thus: Antifungal activity against Cryptococcus neoformans H99 infected in CBA/J mouse assessed as increase in survival at 1.2 mg/kg, ip. The format is functional, organism-based. Conditions: var grubii H99.

Converted amounts (≈) assume the structure as drawn. The source made the active and inactive calls. The calls are words filed in the database; no cut-off is given here.

One may read the MIC80 as the lowest concentration that inhibits either 80% of growth or 80% of the strains tested, depending on the study. As for `O=C(N/N=C/c1cc(Cl)cc(Cl)c1O)c1ccc(Br)c(Br)c1`, the Activity entry in [1] was “Dose-dependent effect”. Further, the “fractional inhibitory concentration index (FICI)” value in series [2] is reported as 1.5; in series [3], 1.12; in series [4] it was 0.5; in series [6] it was 1; in series [8], 0.252; in series [9], 0.53. The “fractional inhibitory concentration index (FICI)” value was found to be 2 in series [10]; 0.237 in [11]; 1.24 in series [14]; 0.25 in [16]; 0.5 in series [17]; 1.004 in [18]. Further, the “fractional inhibitory concentration index (FICI)” value in [20] was determined as 0.091; in series [21], 0.5; in series [22], 0.247; in series [23] it was 1.031; in series [24], 0.501; in series [26], 0.247. Also, the “fractional inhibitory concentration index (FICI)” value is reported as 0.077 in [27]; 0.258 in series [30]; 0.247 in series [32]; 0.56 in [33]; 1.03 in series [34]; 1.25 in [35]. Further, the “fractional inhibitory concentration index (FICI)” value is reported as 1.001 in [36] and 1.008 in series [37]. Further, the CC50 in series [5] and in series [25] was 32 µg/mL (≈ 68.5 µM) each time. Besides, the MIC80 in series [7] was found to be 2 µg/mL (≈ 4.28 µM); in [13], 1 µg/mL (≈ 2.14 µM); in [28], 0.25 µg/mL (≈ 0.535 µM); in series [29], 0.03 µg/mL (≈ 0.0642 µM); in series [31], 0.25 µg/mL (≈ 0.535 µM); in [38], 8 µg/mL (≈ 17.1 µM). For the same compound, the MIC80 in series [39] worked out at 0.5 µg/mL (≈ 1.07 µM). The compound further came in with an MFC100 in series [12] of 1 µg/mL (≈ 2.14 µM). The selectivity ratio in series [15] and in series [19] was 1070 throughout.

Regarding `OC(Cn1cncn1)(Cn1cncn1)c1ccc(F)cc1F`, in series [40], the outcome was Active.

For the origin of these results see ChEMBL document CHEMBL4334465, “SAR Studies on Aromatic Acylhydrazone-Based Inhibitors of Fungal Sphingolipid Synthesis as Next-Generation Antifungal Agents” (J Med Chem, 2019).
